{"data": "Published values collected from several papers", "note": "Each line is one published result; the experiments were not run side by side. pEC50, pIC50: −log10 of the molar value."}
{"SMILES": "CCC(NC(=O)c1sc2nc(-c3ccc(OC)cc3)cc(C(F)(F)F)c2c1N)c1ccccc1 (stereo not drawn)", "target or system": "HepG2", "assay": "cell growth or viability", "setting": "72 h", "endpoint": "pIC50", "value": "< 4.00"}
{"SMILES": "N=C(CC(O)c1cc2c(F)cc(F)cc2c2cc(C(F)(F)F)ccc12)Nc1ccc(Br)c(F)c1 (stereo not drawn)", "target or system": "HepG2", "assay": "cell growth or viability, neutral red", "setting": "24 h", "endpoint": "pIC50", "value": 4.55}
{"SMILES": "O=c1c2cc(Cl)ncc2[nH]c(=S)n1Cc1cccnc1", "target or system": "Mycobacterium tuberculosis", "assay": "microbial growth", "test system": "H37RV", "endpoint": "MIC90", "value": "17.6 µM"}
{"SMILES": "N.N.[Cl][Pt][Cl]", "target or system": "Ramos", "assay": "cell growth or viability, ATP luminescence", "setting": "72 h", "endpoint": "pIC50", "value": 5.56}
{"SMILES": "O=c1c2cc(Cl)c(CO)cc2[nH]c(=S)n1Cc1cncnc1", "target or system": "Mycobacterium tuberculosis", "assay": "microbial growth", "test system": "H37RV", "endpoint": "MIC90", "value": "3.23 µM"}
{"SMILES": "N=C(CC(O)c1cc2c(F)cc(F)cc2c2cc(C(F)(F)F)ccc12)Nc1cccc(F)c1 (stereo not drawn)", "target or system": "HepG2", "assay": "cell growth or viability, neutral red", "setting": "24 h", "endpoint": "pIC50", "value": 4.94}
{"SMILES": "O=c1c2cc(Cl)ccc2[nH]c(=S)n1Cc1ccc(-c2ccccc2)nc1", "target or system": "Mycobacterium tuberculosis", "assay": "microbial growth", "test system": "H37RV", "endpoint": "MIC90", "value": "> 100 µM"}
{"SMILES": "Cc1cccc(NC(=O)c2sc3nc(-c4cccs4)cc(C(F)(F)F)c3c2N)c1C", "target or system": "HepG2", "assay": "cell growth or viability", "setting": "72 h", "endpoint": "pIC50", "value": "< 4.00"}
{"SMILES": "Cc1c(F)cccc1NC(=N)CC(O)c1cc2c(F)cc(F)cc2c2cc(C(F)(F)F)ccc12 (stereo not drawn)", "target or system": "HepG2", "assay": "cell growth or viability, neutral red", "setting": "24 h", "endpoint": "pIC50", "value": 4.95}
{"SMILES": "COCCC(c1cccnc1)n1c(=S)[nH]c2ccc(Cl)cc2c1=O (stereo not drawn)", "target or system": "Mycobacterium tuberculosis", "assay": "microbial growth", "test system": "H37RV", "endpoint": "MIC90", "value": "> 100 µM"}
{"SMILES": "N=C(CC(O)c1cc2c(F)cc(F)cc2c2cc(C(F)(F)F)ccc12)NC1CC(F)(F)C1 (stereo not drawn)", "target or system": "HepG2", "assay": "cell growth or viability, neutral red", "setting": "24 h", "endpoint": "pIC50", "value": 5.14}
{"SMILES": "COc1ccc(-c2cc(C(F)(F)F)c3c(N)c(C(=O)NC(C)C4CCCCC4)sc3n2)cc1 (stereo not drawn)", "target or system": "HepG2", "assay": "cell growth or viability", "setting": "72 h", "endpoint": "pIC50", "value": "< 4.00"}
{"SMILES": "CCCCN(CCCC)C(=N)CC(O)c1cc2c(F)cc(F)cc2c2cc(C(F)(F)F)ccc12 (stereo not drawn)", "target or system": "HepG2", "assay": "cell growth or viability, neutral red", "setting": "24 h", "endpoint": "pIC50", "value": 4.78}
{"SMILES": "Nc1c(C(=O)NCc2ccccc2)sc2nc(-c3ccccc3)ccc12", "target or system": "HepG2", "assay": "cell growth or viability", "setting": "72 h", "endpoint": "pIC50", "value": "< 4.00"}
{"SMILES": "O=c1c2ccccc2[se]n1-c1ccccc1", "target or system": "Trypanosoma cruzi", "assay": "parasite growth", "test system": "Vero", "setting": "72 h, intracellular, amastigote", "endpoint": "pEC50", "value": 5.43}
